Assay results published in BindingDB's records for doi:10.1016/j.bmc.2011.09.065 (2011).
pKd: −log10 of the molar value.

Molecular target: Amyloid-beta precursor protein (Homo sapiens, UniProt P05067)
Assay: Binding affinity to human amyloid beta (1 to 42) fibril by fluorescence intensity assay
Outline: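 Fibrils grown from human insulin (3 mg/mL, Tris-HCl 50 mM pH 3), E. coli-expressed human α-syn (3 mg/mL, pH 7.4) or Aβ(1–42) (0.5 mg/ml, 1% NH4OH). Fibril level taken as supernatant protein depletion. Plate-reader intensity read at each ligand's maximal excitation/emission wavelengths, dye blanks subtracted. Kd from single-site saturation fit.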

Chain of Amyloid-beta precursor protein (P05067 whole entry): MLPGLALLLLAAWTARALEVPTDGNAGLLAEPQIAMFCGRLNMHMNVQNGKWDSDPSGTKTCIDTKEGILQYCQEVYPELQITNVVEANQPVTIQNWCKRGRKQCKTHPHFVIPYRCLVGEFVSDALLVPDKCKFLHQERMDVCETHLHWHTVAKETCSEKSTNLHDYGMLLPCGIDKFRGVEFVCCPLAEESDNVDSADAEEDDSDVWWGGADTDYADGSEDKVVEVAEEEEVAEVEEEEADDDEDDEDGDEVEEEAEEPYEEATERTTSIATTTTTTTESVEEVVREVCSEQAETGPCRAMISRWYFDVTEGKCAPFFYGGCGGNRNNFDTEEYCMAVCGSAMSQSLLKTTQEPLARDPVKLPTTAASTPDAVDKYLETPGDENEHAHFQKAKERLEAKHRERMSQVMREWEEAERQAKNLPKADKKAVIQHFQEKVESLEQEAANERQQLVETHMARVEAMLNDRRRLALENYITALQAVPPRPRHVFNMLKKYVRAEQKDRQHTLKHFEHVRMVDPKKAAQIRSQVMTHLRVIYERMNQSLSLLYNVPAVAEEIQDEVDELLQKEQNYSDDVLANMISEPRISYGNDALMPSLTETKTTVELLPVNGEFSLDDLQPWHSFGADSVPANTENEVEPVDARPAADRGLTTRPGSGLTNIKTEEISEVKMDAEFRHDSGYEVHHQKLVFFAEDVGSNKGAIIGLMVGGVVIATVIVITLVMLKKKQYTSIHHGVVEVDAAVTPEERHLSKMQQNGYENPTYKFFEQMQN

**Q.** CN(CCF)c1ccc(/C=C/c2nc3ccccc3s2)cc1 was tested. Which pKd did it give?
**A.** 7.04

**Q.** CN(CCF)c1ccc(/C=C\c2nc3ccccc3o2)cc1 was tested. Which pKd did it give?
**A.** 6.78

**Q.** How did the pKd turn out when CN(CCF)c1ccc(/C=C/c2nc3ccccc3n2C)cc1 was run?
**A.** 6.72

**Q.** How did the pKd turn out when CN(CCF)c1ccc(/C=C/c2nc3ccccc3o2)cc1 was run?
**A.** 6.65

**Q.** How did the pKd turn out when CN(CCF)c1ccc(/C=C\c2nc3ccccc3s2)cc1 was run?
**A.** 7.38

**Q.** CN(CCF)c1ccc(/C=C\c2nc3ccccc3n2C)cc1 was tested. Which pKd did it give?
**A.** 6.54

**Q.** With CN(CCF)c1ccc(/C=C/c2nc3ccccc3[nH]2)cc1 as the compound, how does the pKd read?
**A.** 6.56
